In the library only some 6.4% were active in any assay of this set; here they are far more common.
HUVEC inhibit – inhibitors of HUVEC proliferation, primary screen, cell-based, 384-well; CellTiter-Glo luminescence, 72 h; active compounds read low; viability, % at 10 µM (by protocol); 86,000 tested, 1.1% active; AID 648, 2007;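 active = viability at or below 30%; inactive = viability above 30%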;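 note: 100% = median luminescence of DMSO-only cell control wells on each plate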
Jurkat tox 60K – cytotoxicity toward Jurkat T cells, primary screen, cytotoxicity control, cell-based, Jurkat E6.1, 60K MLSMR library; Jurkat E6.1 viability, ATP luminescence, 48 h; AID 463, 2006; 56,000 tested, 1.2% active; inhibition, % at 4 µM;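 active = inhibition above the mean inhibition of all tested compounds plus 3 SD, cut at about 28% in these data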
H69AR inhibit – proliferation blockers of H69AR lung cancer cells, primary screen, cell-based, human, 86K library; H69AR lung tumor viability, ATP luminescence, 72 h; active compounds read low; viability, % at 10 µM; 85,000 tested, 6% active;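 active = viability at or below 40%; inactive = viability above 40%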;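 note: multidrug resistant small cell line overexpressing MRP-1 efflux transporter; 100% = mean luminescence of untreated control wells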
E coli WT exp – growth inhibitors of wild-type E. coli, primary screen, strain BW25113, expanded library, OD600; AID 710, 2007; growth inhibition, % at 100 µM; 98,000 tested, 0.15% active; OD600 absorbance;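 active = growth inhibition above about 50% at one test dose, limit read from the data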;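 note: growth measured after 20 h incubation at 37 °C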
Ecoli tolC – growth inhibitors of E. coli tolC mutant, primary screen, strain BW25113 ΔtolC::kan, 384-well. growth inhibition, % at 10 µM (by protocol). 65,000 tested, 2.2% active. OD615;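 active = growth inhibition at or above a cutoff equal to the mean over every tested compound plus 3 SD, cut at about 60% in these data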;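 note: growth measured after 20 h incubation at 37 °C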
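Test system: tolC-deleted E. coli BW25113 | Medium: LB with kanamycin 50 µg/mL | Compound dosing: Single concentration, 10 µM final per compound | Schedule: 37 °C, 20 h exposure | Measured by: OD at 615 nm | Evaluation: Percent growth inhibition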
Lung fibro prol – antiproliferative effect on LL 47 fibroblasts – human, LL 47 cells, CellTiter-Glo luminescence, primary screen; viability, % at 10 µM; 85,000 tested, 1.1% active; LL 47 human lung fibroblast viability, ATP luminescence; active compounds read low;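 active = viability at or below 50% in the single dose screen; inactive = viability above 50%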;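 note: compound exposure lasted 72 h before the ATP readout; 100% = median luminescence of untreated cell-only wells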
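Benchmarks: Cell-only wells, no compound | Test system: LL 47 human lung fibroblasts, passage 12 or lower | Input: 1,150 cells/well | Measured by: CellTiter-Glo luminescence measuring cellular ATP | Medium: IMEM, 15% FBS supplement | Schedule: Overnight attachment after seeding, then 72 h compound exposure at 37 °C | Doses: Compound addition at 0.1% DMSO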
* hit, by the source's call; . = no result given.

SMILES	HUVEC inhibit	Jurkat tox 60K	H69AR inhibit	E coli WT exp	Ecoli tolC	Lung fibro prol
CC(C)=CCC/C(C)=C/CC(C)(C)CNCCN1CCNCC1	1.5*	.	0.6*	24	.	1.7*
Cc1nc(SCC#N)c2c(C)c(C)sc2n1	99	4	100	2	-2	100
Cc1c(C(=O)OCC(C)C)[nH]c2c1C(=O)CC(c1cccs1)C2 (stereo not drawn)	45	.	21*	-5	.	52
Cn1c(C(C#N)C(=O)c2ccco2)nc2ccccc21 (stereo not drawn)	89	-4	33*	-3	-6	80
COc1ccc(N2CCN(C(c3ccccc3)c3nnnn3Cc3ccc(F)cc3)CC2)cc1 (stereo not drawn)	109	4	94	-13	18	100
O=C(N/N=C/c1ccc(Br)cc1)c1ccccc1-n1cccc1	56	.	21*	-4	.	82
Cc1sc2nc(SCC(=O)C(C)(C)C)n(Cc3ccco3)c(=O)c2c1C	64	.	92	-15	.	49*
Cc1ccc(NC(=O)CSc2nnc(Cn3c(=O)sc4ccccc43)n2C)cc1Cl	44	5	29*	-15	-1	99
CCOC(=O)C(C)n1cnc2c(nnn2-c2cccc(Cl)c2)c1=O (stereo not drawn)	110	-4	102	0	0	100
CCOC(=O)C1=C(C)OC(N)=C(C#N)C1c1cc(OC)c2c(c1)OCO2 (stereo not drawn)	82	1	88	1	-11	94
N#CC1=C(SCC(=O)NC23CC4CC(CC(C4)C2)C3)NC(=O)C(C#N)C12CCCCC2 (stereo not drawn)	56	3	9.1*	-6	86*	80
O=S(=O)(Nc1ccc2oc(-c3ccccc3)nc2c1)c1ccccc1	102	-5	99	-4	100*	97
O=c1c2ccccc2n(Cc2ccc(F)cc2)c(=O)n1C1CCCC1	96	3	38*	-11	76*	108
O=C(CSc1ncn(-c2ccccc2)n1)Nc1nc2c(s1)CCCC2	91	-2	80	-4	61*	99
Cc1ccc(SC/C(O)=C(\C#N)c2nc3ccccc3s2)cc1	39	-2	55	-15	83*	92
CN(C)c1ccc(-c2nnn(CC(=O)Nc3ccccc3N3CCOCC3)n2)cc1	94	5	65	1	23	95
Cn1c(=O)c2c(nc(OCc3ccc4c(c3)OCO4)n2Cc2ccccc2Cl)n(C)c1=O	.	.	.	-1	.	.
O=C(Nc1ccccc1-c1nnn(CC(=O)N2CCCc3ccccc32)n1)c1ccc(Cl)cc1	99	.	103	.	.	88
Cc1ccc(NC(=O)CN2CCCN(S(=O)(=O)c3ccc(Br)s3)CC2)cc1	100	.	31*	-8	.	100
CN(C)S(=O)(=O)N1CCc2ccccc21	98	0	56	6	14	99
CS(=O)(=O)N1CCc2cc(-c3csc(NC(=O)Cc4ccccc4)n3)ccc21	84	.	79	.	.	101
O=C1c2cnc3nc(SCc4cccc(Cl)c4)nn3c2CC2c3ccccc3CCN12 (stereo not drawn)	.	.	.	-15	.	.
O=C1Nc2ccccc2CCC1Sc1nnc(-c2ccc(Cl)cc2)s1 (stereo not drawn)	79	.	113	.	.	98
O=c1ccc2cc(O)c(O)cc2o1	70	.	37*	.	.	85
COc1ccc2c(c1)-c1nc(NC(=O)c3ccco3)sc1CC2	100	.	39*	.	37	106
SMILES	HUVEC inhibit	Jurkat tox 60K	H69AR inhibit	E coli WT exp	Ecoli tolC	Lung fibro prol
COc1ccc2nc(NC(=O)c3cccc(OCc4c(C)noc4C)c3)sc2c1	49	70*	21*	-7	45	59
CCN(CC)S(=O)(=O)c1cccc(C(=O)N[C@H](C(=O)OCC(=O)NC(=O)NC)C(C)C)c1	105	.	94	8	.	99
Cc1cnc(C(=O)Nc2ccc(N3CCN(C(=O)OC(C)(C)C)CC3)cc2)cn1	72	2	28*	-2	-12	60
O=C(N/N=C/C=C/c1ccccc1)c1n[nH]c2c1CCC2	.	.	.	-18	.	.
Cc1ccc(Cn2c(-c3nonc3N)nc3ccccc32)cc1	.	6	.	-15	-9	.
Cc1ccc2c3c(c(SCC(=O)Nc4nonc4C)nc2c1)CCCC3	76	.	16*	-13	-14	88
CCCC(=O)Nc1ccc2c(c1)nc(CN1CCCC1)n2C	98	.	98	5	.	100
Cn1c(=O)c2c(-c3ccccc3)n3c4ccccc4ncc3c2n(C)c1=O	70	3	38*	.	3	91
CCOc1ccc(C2=NNC(c3cccs3)=Nc3ccc(OC)cc32)cc1OCC	71	.	38*	.	.	83
C/C(CC1CC2=C(CC1(C)C)C(C)(C)CCC2)=N\NC(N)=S (stereo not drawn)	36	.	23*	-1	.	95
CC(NC(=O)c1ccc(F)cc1)c1nc2ccccc2n1Cc1ccccc1F (stereo not drawn)	88	.	38*	-16	.	93
Cc1cc(OCCNCCO)cc(C)c1Cl	88	-6	92	11	-6	102
Cc1cc(NC(=O)c2c(F)cccc2Cl)n(-c2nc3ccccc3[nH]2)n1	59	.	28*	2	.	79
CCOC(=O)COc1ccc(S(=O)(=O)Nc2cccc(SC)c2)cc1	14*	.	105	13	.	47*
Cc1cc(=O)oc2cc(OC(C)C(=O)N3CCOCC3)ccc12 (stereo not drawn)	93	.	97	-4	.	104
CCNCCOC(c1ccccc1)c1ccccc1	90	.	89	.	.	97
CCCn1c(=N)n(CC(=O)OCC)c2ccccc21	.	-8	.	4	-8	.
N=c1n(Cc2ccccc2)c2ccccc2n1CC(O)c1ccccc1 (stereo not drawn)	89	1	38*	7	44	88
COCC(=O)Nc1cc(C(=O)Nc2cccc(C)c2C)ccc1Cl	.	.	.	2	.	.
O=C(COc1ccccc1)Nc1ccccc1N1CCCCC1	83	1	71	6	92*	81
CCOC(=O)CCSc1nnc(-c2cccnc2)n1-c1ccccc1OC	95	0	90	-3	-17	107
CCCn1c(NC(=O)c2ccco2)nc2ccccc21	.	5	.	7	2	.
COC(=O)C1=C(CSCc2ccco2)NC(=O)NC1c1cc(C)ccc1C (stereo not drawn)	102	3	45	5	28	95
Cc1cccc(-c2noc(CCCC(=O)Nc3cccnc3)n2)c1	.	6	.	5	6	.
COc1ccc(NC(=O)c2ccc(NS(=O)(=O)c3c(C)noc3C)cc2)cc1OC	.	4	.	0	-5	.
CC1CCCN(S(=O)(=O)c2ccc(S(=O)(=O)NC(C)c3cccs3)cc2)C1 (stereo not drawn)	.	.	.	-4	.	.
CC(C)COC(=O)c1cc(=O)[nH]c2ccccc12	100	-9	96	5	8	93
CCOc1c(Cl)cc(Cl)cc1CNCCNCCO	.	.	.	15	.	.

Assay outcomes deposited in PubChem BioAssay by several laboratories.
